Assay results published in ChEMBL document CHEMBL1128719, “The synthesis, structure-activity, and structure-side effect relationships of a series of 8-alkoxy- and 5-amino-8-alkoxyquinolone antibacterial agents” (J Med Chem, 1995).
Converted amounts (≈) assume the structure as drawn.

How the values were obtained:
Streptococcus pneumoniae = experiment: In vitro antibacterial activity was tested for Streptococcus pneumoniae SV-1; type: functional
Method in brief: (§1)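 Microtitration (microdilution) MIC determination in μg/mL against a panel of Gram-positive, Gram-negative and anaerobic organisms. Values come from duplicate or triplicate experiments and are stated accurate to ±50%.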

[1] = test system: Peptoniphilus asaccharolyticus; experiment: In vitro antibacterial activity was tested for Pepto asac PA 3-1; type: functional; method in brief: as §1
Mus musculus [2] = species: Mus musculus; experiment: (§2) Phototoxic skin reaction in depilated female CD-1 mice; type: functional
Method in brief: (§3)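 Female CD-1 mice, depilated, given a single oral or subcutaneous dose. UVA (320–400 nm) exposure for 3 h, starting 1 h post-dose. Initial doses were 30, 100 and 300 mg/kg. PTD50 (dose giving phototoxic skin reaction in 50% of mice) derived by probit method. First day of positive reaction and no-effect dose taken from raw data.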

Clostridium perfringens = experiment: In vitro antibacterial activity against Clostridium perfringens CP 3-1; type: functional
Cutibacterium acnes = experiment: In vitro antibacterial activity was tested for Propion acnes PA5-1; type: functional; method in brief: as §1
Bacteroides fragilis = experiment: In vitro antibacterial activity against Bacteroides fragilis BFA; type: functional; method in brief: as §1
Escherichia coli [3] = experiment: In vitro antibacterial activity was tested for Escherichia coli Vogel; type: functional; method in brief: as §1
Pseudomonas aeruginosa = experiment: In vitro antibacterial activity was tested for Pseudomonas aeruginosa UI-18; type: functional; method in brief: as §1
Escherichia coli [4] = experiment: In vitro antibacterial activity was tested for Escherichia coli H560; type: functional; method in brief: as §1
Staphylococcus aureus [5] = experiment: In vitro antibacterial activity was tested for Staphylococcus aureus UC-76; type: functional; method in brief: as §1
Staphylococcus aureus [6] = experiment: In vitro antibacterial activity was tested for Staphylococcus aureus H228; type: functional; method in brief: as §1
Mus musculus [7] = species: Mus musculus; experiment: as §2; type: toxicity, organism-based; conditions: in vivo; method in brief: as §3
Enterococcus faecalis = experiment: In vitro antibacterial activity was tested for Streptococcus faecalis MGH-2; type: functional; method in brief: as §1
Enterobacter cloacae = experiment: In vitro antibacterial activity was tested for Enterobacter cloacae HA2646; type: functional
Providencia rettgeri = experiment: In vitro antibacterial activity was tested for Providencia rettgeri H1771; type: functional; method in brief: as §1
Clostridioides difficile = experiment: In vitro antibacterial activity was tested for Clostridium diff CD1-1; type: functional
Streptococcus pyogenes = experiment: In vitro antibacterial activity was tested for Streptococcus pyogenes C203; type: functional; method in brief: as §1
Klebsiella pneumoniae = experiment: In vitro antibacterial activity was tested for Klebsiella pneumoniae MGH-2; type: functional; method in brief: as §1
V79 = experiment: Clonogenic cytotoxicity against Chinese hamster V-79 cells; type: functional, cell-based; conditions: Cricetulus griseus
Method in brief: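 Chinese hamster V-79 cells grown overnight, then exposed to drug 3 h at 37 °C; drug medium replaced with fresh medium, cells incubated 5 days and scored for colony formation. IC50 (μg/mL) taken as concentration inhibiting colony formation by 50% versus control.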

SMILES: COc1c(N2CC(C)NC(C)C2)c(F)cc2c(=O)c(C(=O)O)cn(C3CC3)c12 (stereo not drawn)
- MIC (Streptococcus pneumoniae): 0.1 µg/mL (≈ 0.257 µM)
- MIC [1]: 0.8 µg/mL (≈ 2.05 µM)
- No effect dose (Mus musculus [2]): 100 mg
- MIC (Clostridium perfringens): 0.4 µg/mL (≈ 1.03 µM)
- MIC (Cutibacterium acnes): 0.4 µg/mL (≈ 1.03 µM)
- MIC (Bacteroides fragilis): 0.8 µg/mL (≈ 2.05 µM)
- MIC (Escherichia coli [3]): 0.1 µg/mL (≈ 0.257 µM)
- MIC (Pseudomonas aeruginosa): 3.1 µg/mL (≈ 7.96 µM)
- MIC (Escherichia coli [4]): 0.05 µg/mL (≈ 0.128 µM)
- MIC (Staphylococcus aureus [5]): 0.05 µg/mL (≈ 0.128 µM)
- MIC (Staphylococcus aureus [6]): 0.1 µg/mL (≈ 0.257 µM)
- PTD50 (Mus musculus [7]): > 100 mg
- MIC (Enterococcus faecalis): 0.2 µg/mL (≈ 0.514 µM)
- MIC (Enterobacter cloacae): 0.1 µg/mL (≈ 0.257 µM)
- MIC (Providencia rettgeri): 0.8 µg/mL (≈ 2.05 µM)
- MIC (Clostridioides difficile): 3.1 µg/mL (≈ 7.96 µM)
- MIC (Streptococcus pyogenes): 0.1 µg/mL (≈ 0.257 µM)
- MIC (Klebsiella pneumoniae): 0.2 µg/mL (≈ 0.514 µM)

SMILES: NCC1CCCN(c2c(F)c(N)c3c(=O)c(C(=O)O)cn(C4CC4)c3c2F)C1 (stereo not drawn)
- MIC (Streptococcus pneumoniae): 0.003 µg/mL (≈ 0.00765 µM)
- MIC (Escherichia coli [3]): 0.05 µg/mL (≈ 0.127 µM)
- MIC (Pseudomonas aeruginosa): 0.8 µg/mL (≈ 2.04 µM)
- MIC (Escherichia coli [4]): 0.025 µg/mL (≈ 0.0637 µM)
- MIC (Staphylococcus aureus [5]): 0.003 µg/mL (≈ 0.00765 µM)
- MIC (Staphylococcus aureus [6]): 0.025 µg/mL (≈ 0.0637 µM)
- MIC (Enterococcus faecalis): 0.013 µg/mL (≈ 0.0331 µM)
- IC50 (V79): 38 µg/mL (≈ 96.8 µM)
- MIC (Enterobacter cloacae): 0.05 µg/mL (≈ 0.127 µM)
- MIC (Providencia rettgeri): 0.2 µg/mL (≈ 0.51 µM)
- MIC (Streptococcus pyogenes): 0.13 µg/mL (≈ 0.331 µM)
- MIC (Klebsiella pneumoniae): 0.1 µg/mL (≈ 0.255 µM)

SMILES: COc1c(N2CCC(N)C2)c(F)cc2c(=O)c(C(=O)O)cn(C3CC3)c12 (stereo not drawn)
- MIC (Streptococcus pneumoniae): 0.025 µg/mL (≈ 0.0692 µM)
- MIC [1]: 0.8 µg/mL (≈ 2.21 µM)
- No effect dose (Mus musculus [2]): 100 mg
- MIC (Clostridium perfringens): 0.1 µg/mL (≈ 0.277 µM)
- MIC (Cutibacterium acnes): 0.4 µg/mL (≈ 1.11 µM)
- MIC (Bacteroides fragilis): 0.2 µg/mL (≈ 0.553 µM)
- MIC (Escherichia coli [3]): 0.025 µg/mL (≈ 0.0692 µM)
- MIC (Pseudomonas aeruginosa): 0.4 µg/mL (≈ 1.11 µM)
- MIC (Escherichia coli [4]): 0.013 µg/mL (≈ 0.036 µM)
- MIC (Staphylococcus aureus [5]): 0.013 µg/mL (≈ 0.036 µM)
- MIC (Staphylococcus aureus [6]): 0.05 µg/mL (≈ 0.138 µM)
- PTD50 (Mus musculus [7]): > 100 mg
- MIC (Enterococcus faecalis): 0.05 µg/mL (≈ 0.138 µM)
- MIC (Enterobacter cloacae): 0.025 µg/mL (≈ 0.0692 µM)
- MIC (Providencia rettgeri): 0.1 µg/mL (≈ 0.277 µM)
- MIC (Clostridioides difficile): 0.4 µg/mL (≈ 1.11 µM)
- MIC (Streptococcus pyogenes): 0.025 µg/mL (≈ 0.0692 µM)
- MIC (Klebsiella pneumoniae): 0.05 µg/mL (≈ 0.138 µM)

SMILES: NC1CCN(c2c(F)cc3c(=O)c(C(=O)O)cn(C4CC4)c3c2Cl)C1 (stereo not drawn) [CLINAFLOXACIN]
- MIC (Streptococcus pneumoniae): 0.05 µg/mL (≈ 0.137 µM)
- MIC [1]: 0.4 µg/mL (≈ 1.09 µM)
- No effect dose (Mus musculus [2]): 18 mg
- MIC (Clostridium perfringens): 0.1 µg/mL (≈ 0.273 µM)
- MIC (Cutibacterium acnes): 0.2 µg/mL (≈ 0.547 µM)
- MIC (Bacteroides fragilis): 0.1 µg/mL (≈ 0.273 µM)
- MIC (Escherichia coli [3]): 0.013 µg/mL (≈ 0.0355 µM)
- MIC (Pseudomonas aeruginosa): 0.05 µg/mL (≈ 0.137 µM)
- MIC (Escherichia coli [4]): 0.006 µg/mL (≈ 0.0164 µM)
- MIC (Staphylococcus aureus [5]): 0.013 µg/mL (≈ 0.0355 µM)
- MIC (Staphylococcus aureus [6]): 0.05 µg/mL (≈ 0.137 µM)
- PTD50 (Mus musculus [7]): 23 mg
- MIC (Enterococcus faecalis): 0.05 µg/mL (≈ 0.137 µM)
- MIC (Enterobacter cloacae): 0.025 µg/mL (≈ 0.0683 µM)
- MIC (Providencia rettgeri): 0.025 µg/mL (≈ 0.0683 µM)
- MIC (Clostridioides difficile): 0.4 µg/mL (≈ 1.09 µM)
- MIC (Streptococcus pyogenes): 0.05 µg/mL (≈ 0.137 µM)
- MIC (Klebsiella pneumoniae): 0.025 µg/mL (≈ 0.0683 µM)

SMILES: COc1c(N2CCNC(C)C2)c(F)cc2c(=O)c(C(=O)O)cn(C3CC3)c12 (stereo not drawn) [GATIFLOXACIN]
- MIC (Streptococcus pneumoniae): 0.1 µg/mL (≈ 0.266 µM)
- MIC [1]: 0.8 µg/mL (≈ 2.13 µM)
- MIC (Clostridium perfringens): 0.4 µg/mL (≈ 1.07 µM)
- MIC (Cutibacterium acnes): 0.4 µg/mL (≈ 1.07 µM)
- MIC (Bacteroides fragilis): 0.4 µg/mL (≈ 1.07 µM)
- MIC (Escherichia coli [3]): 0.05 µg/mL (≈ 0.133 µM)
- MIC (Pseudomonas aeruginosa): 0.8 µg/mL (≈ 2.13 µM)
- MIC (Escherichia coli [4]): 0.05 µg/mL (≈ 0.133 µM)
- MIC (Staphylococcus aureus [5]): 0.05 µg/mL (≈ 0.133 µM)
- MIC (Staphylococcus aureus [6]): 0.2 µg/mL (≈ 0.533 µM)
- MIC (Enterococcus faecalis): 0.2 µg/mL (≈ 0.533 µM)
- IC50 (V79): 85 µg/mL (≈ 226 µM)
- MIC (Enterobacter cloacae): 0.05 µg/mL (≈ 0.133 µM)
- MIC (Providencia rettgeri): 0.2 µg/mL (≈ 0.533 µM)
- MIC (Clostridioides difficile): 1.6 µg/mL (≈ 4.26 µM)
- MIC (Streptococcus pyogenes): 0.1 µg/mL (≈ 0.266 µM)
- MIC (Klebsiella pneumoniae): 0.1 µg/mL (≈ 0.266 µM)
